The values that follow come from PMC3358452 (Chemical Research in Toxicology, 2012).

Data set [1] is classed as physicochemical. In a few lines:
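Reverse-phase HPLC quantified lactone left after an acidic aqueous solution reached equilibrium at 25 °C. The solution initially held 0.05 M lactone, measured gravimetrically, in 5% by volume acetonitrile. Ionic strength was set with KCl and hydrogen ion concentration varied. Remaining lactone was interpolated from a standard curve; triplicate injections per determination.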

A short description of a further data set: Kinetics of decay. The conditions noted are these: for half-life at 0.0013 M: buffered aqueous solution, pH 7, t1/2 for decay. Format: physicochemical. The essentials: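 The first check was in D2O with 0.005 M DCl, 0.005 M lactone and 0.005 M acetonitrile as internal standard, at 25 °C. Loss of the C-6 1H-NMR resonances at 4.78 ppm was compared with UV decay at 225 nm. The extended UV runs used 220–235 nm, 5% acetonitrile/H2O, ionic strength 1 M (KCl), 25 °C and 0.0013 M lactone. Buffers were formic, acetic, cacodylic and ethylphosphonic.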

Data set [2] is described as follows: Lower limit of KO by monitoring disappearance of the lactone multiplets. In kind it is physicochemical. The conditions noted are these: D2O, 1 M DClO4, lactone multiplets monitored to equilibrium.
A short description of a further data set: pKa of. In kind it is physicochemical. Particulars: Calculated pKa, 25 °C, buffer 0.05 M, AH/A- = 1.0. The essentials: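 pH was measured in solutions of the sodium salt of the acid, measured gravimetrically and partially neutralized with HCl. Solutions held 5% by volume acetonitrile, with ionic strength balanced by KCl. […] Mean and SD of duplicates at 25 °C.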

Setting [3] is: fit of log ko vs pH, 25 °C, ionic strength 1 M (KCl), 5% by volume acetonitrile.
The mark [4] stands for this setting: group 2: AFB1 followed by 1 (1.32 g over 12 weeks), mean ± SEM.
The mark [5] stands for this setting: group 3: 1 only (1.32 g over 12 weeks).

Like-named read-outs stand apart in the source and are kept apart here.

For aflatoxin B1 [AFB1, reference compound], in the data set on F344 rat liver (rat, in vivo), the “Foci per cubic cm (morphometric)” value is 1230 ± 410, the “Mean Diameter of foci (morphometric)” value turned out to be 227 ± 35 microns, the “Mean Foci Counted (observed)” value came out at 44 ± 8 and the “Volume % of liver occupied by GST-P positive foci” value stood at 3.1 ± 1.0%. For the same molecule, the “average size of observed GST-P positive foci” value in the data set with F344 rat liver (rat, in vivo) is greater than 200 µm.
Regarding `O=C1COCCO1` [compound 1, 1,4-Dioxan-2-one], the “KOA, equilibrium constant between 1 and carboxylic acid anion 3 and the proton (KOA = Ka × KO)” value in data set [1] (25 °C, ionic strength 1M (KCl), 5% by volume acetonitrile) is reported as 0.034 ± 0.002 M. For the same molecule, the “Ko, equilibrium constant for lactone 1 and its open-chain acid form” value in data set [1] (25 °C, [HCl] 0.05 M, total ionic strength 0.05 M, 5% by volume acetonitrile) is given as 71; in data set [1] (25 °C, [HCl] 0.10 M, total ionic strength 1.0 M (KCl), 5% by volume acetonitrile), 70; in data set [1] (25 °C, [HCl] 0.20 M, total ionic strength 1.0 M (KCl), 5% by volume acetonitrile) it was 70. The “KO, equilibrium constant between 1 and hydrolysis product 2” value in data set [1] (acidic aqueous media, 25 °C, ionic strength 1M (KCl), 5% by volume acetonitrile) stood at 70 ± 3.5. In data set [1] (pH = 7), the “lactone as percent of the total species at equilibrium” value is given as ~ 3 ×10^−4%. In “Kinetics of decay” (1H-NMR, D2O, 0.005 M DCl, 25 °C), the “first order rate constant of decay (NMR)” value amounted to 0.017 ± 0.002 min⁻¹. Also, the “first order rate constant of decay (UV)” value in “Kinetics of decay” (UV spectrophotometry, D2O, 0.005 M DCl, 25 °C) stood at 0.016 ± 0.001 min⁻¹. The half-life at 0.0013 M was 2.12 h in “Kinetics of decay” (pH 7) and roughly 2 h in the data set “Kinetics of decay” (pH = 7.0, 25 °C). Moreover, the “factor by which 1 is more reactive toward hydroxide ion than valerolactone” value in the data set “Kinetics of decay” (comparison with literature rate constant) is on record as ~ 1500. Moreover, the “kH+, hydrogen ion catalyzed rate constant for solvolysis” value in “Kinetics of decay” (setting [3]) is given as 1.1 (± 0.1) M^−1 min^−1. Further, in “Kinetics of decay” (setting [3]), the “kOH, hydroxide ion catalyzed rate constant” value is 4.1 (± 0.3) × 10^4 M^−1 min^−1. The “kw, water catalyzed (pH-independent) rate constant” value in “Kinetics of decay” (setting [3]) is recorded as 9.9 (± 0.5) × 10^−4 min^−1. Besides, in data set [2], the “KO, lower limit value” is recorded as greater than 50. In addition, in the data set with F344 rat liver (group 2 (AFB1 + 1), data not shown), the “average size of observed GST-P positive foci” value is on record as greater than 200 µm. Besides, the “Foci per cubic cm (morphometric)” value worked out at 1190 ± 230 in the data set on F344 rat liver (setting [4]) and 6.1 ± 6.1 in the data set on F344 rat liver (group 3: 1 only (1.32 g over 12 weeks), mean ± SEM). Moreover, the “Mean Diameter of foci (morphometric)” value with F344 rat liver (setting [4]) is recorded as 210 ± 32 microns; with F344 rat liver (setting [5]), 65 microns. Moreover, the figures for the “Volume % of liver occupied by GST-P positive foci” value with F344 rat liver (setting [4]) and with F344 rat liver (setting [5]) were 2.1 ± 0.7% and 0.001%, respectively. For the same molecule, the “diameter of the single focus observed” value in the data set on F344 rat liver (group 3 (1 only)) amounted to 65 µm. Also, the “Mean Foci Counted (observed)” value in the data set with F344 rat liver (group 3: 1 only, gavage 3 days/week for 12 weeks (1.32 g total), mean ± SEM) is reported as 0.1 ± 0.1.
With `O=C(O)COCCO` [compound 2, 2-(2-hydroxyethoxy) acetic acid], the pKa was 3.43 in “pKa of” (ionic strength 0.05 M); 3.36 in “pKa of” (ionic strength 0.25 M (KCl)); 3.36 in the data set “pKa of” (ionic strength 0.35 M (KCl)); 3.36 in “pKa of” (ionic strength 0.45 M (KCl)); 3.38 in the data set “pKa of” (ionic strength 0.55 M (KCl)).
